Four compounds from article PMC9111184 (Current Research in Pharmacology and Drug Discovery, 2022) can be followed below.

The subject of one series is Caco-2 cells. Kind of series: FTIR analysis of treated cells. Type of series: cell-based, Human. The conditions noted are these: phenolic compounds 1 mM, 24 h. In a few lines:
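Cell suspension at ~1.2 × 10^6 cells/mL was seeded onto CaF2 windows and left overnight. Cells were then exposed 24 h to phenolic test compounds at 1 mM or another test compound at 100 μM; untreated cells served as control. FTIR spectra covered 900–3000 cm−1 at 4 cm−1 resolution, averaging 128 scans, and were normalized to Amide II. Spectra were Savitsky-Golay smoothed (eight points) and second-derivative processed; 4 replicates.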

The nature of a further series: Permeability. Type of series: in vitro ADME. Particulars: human, Caco-2. In a few lines: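 Monolayers were Caco-2 grown 16 days on 0.4 μm-pore transwell inserts after seeding at 2–4 x 10^4 cells/cm2, with TEER above 250 Ω/cm2 checked before and after. Test compound in DMEM containing 5 mM cholesterol went apically and DMEM basolaterally for 24 h, 37 °C, 5% CO2. Both compartments were quantified by RP-HPLC-DAD. Papp = (dQ/dt)/(A × C0), using basolateral appearance rate, membrane area and initial concentration.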
(Caco-2 cells form a polarised layer with tight junctions and transporters.)

For the next series, the system named is Caco-2 cell monolayers. The format is cell-based, Human. Particulars: relative to cholesterol alone, 24 h. Put shortly: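 Caco-2 seeded at 2–4 x 10^4 cells/cm2 on transwell inserts (0.4 μm pore) and grown 16 days into monolayers. TEER was read before and after; monolayers above […] were accepted. Test compound was added apically in DMEM together with 5 mM cholesterol, with plain DMEM basolateral. After 24 h at 37 °C, 5% CO2, both sides were sampled for RP-HPLC-DAD. Cholesterol permeation % = amount transported/initial apical amount.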

The nature of series [1]: MTT cytotoxicity on Caco-2 cell line. Type of series: cell-based. Particulars: human, Caco-2 cells. Put shortly:
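MTT viability test: 2 × 10^4 cells per well, pre-incubated 48 h at 37 °C, 5% CO2. Test compound in FBS-free DMEM was added at 0.025–1 mg/mL (phenolic acids) or 0.1–1 mM (other compound) for 24 h, then MTT reagent. Absorbance was read at 595 nm minus 630 nm, and viability expressed as % of untreated control; eight replicates per concentration.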

Consider `O=C(/C=C/c1ccc(O)c(O)c1)O[C@@H]1C[C@](O)(C(=O)O)C[C@@H](O)[C@H]1O` [ChA, chlorogenic acid], for which, in the series on Caco-2 cells, the “Change of band at 1081 cm−1 relative to control” value is recorded as “increase”. In the series with Caco-2 cells (Ezetimibe 100 μM), the “Change of bands at 965, 1081 and 1240 cm−1 (DNA bands) relative to control” value (shortened to “Change … (DNA bands) relative to control”) is on record as “decrease”. In addition, in the series “Permeability”, the Papp at 24 h was determined as 1.38 ×10⁻⁶ cm/s. Moreover, the “Decrease in cholesterol permeability” value in the series on Caco-2 cell monolayers is on record as 80.29%.

In the case of `O=C1[C@H](CC[C@H](O)c2ccc(F)cc2)[C@@H](c2ccc(O)cc2)N1c1ccc(F)cc1` [EZ, ezetimibe, reference compound], the midpoint of inhibition in series [1], the IC50 at 24 h, lay at 228 µM. For the same compound, in “Permeability”, the Papp at 24 h turned out to be 2.94 ×10⁻⁶ cm/s. The “Decrease in cholesterol permeability” value in the series with Caco-2 cell monolayers was determined as 96.60%.

With `O=C(/C=C/c1ccc(O)c(O)c1)O[C@H](Cc1ccc(O)c(O)c1)C(=O)O` [RA, rosmarinic acid], in the series on Caco-2 cells (Ezetimibe 100 μM), the “Change … (DNA bands) relative to control” value is reported as “decrease”; the “Change of random coil structures at 1650 cm−1 vs untreated cells” value is “increase”; the “Change of β-sheets band area at ∼1637 and 1683 cm−1 vs untreated cells” value is “increase”. The compound also yielded a Papp at 24 h in the series “Permeability” of 1.68 ×10⁻⁶ cm/s. Further, the “Decrease in cholesterol permeability” value with Caco-2 cell monolayers stood at 85.65%.

For the compound `O=C(O)/C=C/c1cccc(O)c1` [m-CA, m-coumaric acid], in the series with Caco-2 cells (Ezetimibe 100 μM), the “Change … (DNA bands) relative to control” value is given as “decrease”; the “Change of β-sheets band area at ∼1637 and 1683 cm−1 vs untreated cells” value is listed as “didn't show any changes”. For the same compound, the “Decrease in cholesterol permeability” value in the series on Caco-2 cell monolayers stood at 77.70%.

For orientation: Papp means a coefficient for how fast a substance crosses the barrier. A higher Papp goes with fast passage. As usually defined, the IC50 is the point on the concentration scale where inhibition reaches its midpoint. Lower therefore signals greater potency in that assay.
